Measurements of several laboratories.
Target: Casein kinase I isoform gamma-2 (CSNK1G2, Homo sapiens, UniProt P78368)

O=C(CSc1nc2nccnc2c(=O)n1CCc1ccccc1)Nc1nccs1  inhibition (enzyme activity; inhibitor; 10 µM): 14%
COc1cc(Nc2cnc(C#N)c(O[C@H](C)CN(C)C)n2)ncc1-c1cnn(C)c1  remaining activity (enzyme activity; inhibitor; radiometric; 1 µM): 101%
CC(C)(C)c1nc2c(s1)c1nc(N)ncc1c1ccc(NS(=O)(=O)c3c(F)cccc3F)c(F)c12  remaining activity (enzyme activity; inhibitor; radiometric; 1 µM): 104%
O=C(NCCCC1CCCCC1)c1ccc(CNC(=O)c2cnn(-c3ccccc3)c2C(F)(F)F)cc1  remaining binding (cell-free assay; competition with immobilised ligand; 0.1 µM): 96%
C[C@@H]1CCN(C(=O)CC#N)C[C@@H]1N(C)c1ncnc2[nH]ccc12  remaining signal (cell-free assay; inhibitor; 0.5 µM): 95.4%
Cc1cc(NC(=O)c2cccc3cc(-c4cccc5[nH]nc(N)c45)ccc23)ccc1F  activity vs control (enzyme activity; inhibitor; 0.1 µM): 102%
O=C1Nc2ccc(Cl)cc2C1=Cc1cc(Cl)c(O)c(Cl)c1  remaining signal (cell-free assay; 0.5 µM): 83.5%
CCCS(=O)(=O)Nc1ccc(F)c(C(=O)c2c[nH]c3ncc(-c4ccc(Cl)cc4)cc23)c1F  inhibition (enzyme activity; inhibitor; 1 µM): < 10%
Cc1cnc(NC2CCOCC2)nc1-n1cnc(C(=O)NC(CN)c2cc(F)cc(Cl)c2)c1 (stereo not shown)  remaining activity (enzyme activity; inhibitor; radiometric; 1 µM): 53%
Nc1cnc(N2CCc3cc(S(=O)(=O)Nc4c(F)cc(Cl)cc4F)cc(N4CCCC4=O)c32)nc1  remaining binding (cell-free assay; competition with immobilised ligand; 1 µM): 88%
CNC(=O)c1cc(Oc2ccc(NC(=O)Nc3ccc(Cl)c(C(F)(F)F)c3)cc2)ccn1  inhibition (enzyme activity; inhibitor; 0.3 µM): 5%
NS(=O)(=O)c1cc(NC(=O)C2(c3ccccc3Cl)CC2)ccc1Oc1cccc(Cl)c1  remaining binding (cell-free assay; competition with immobilised ligand; 1 µM): 82%
O=C1NC(=O)c2cc(Nc3ccc(F)cc3)c(Nc3ccc(F)cc3)cc21  remaining signal (cell-free assay; 0.5 µM): 97.5%
Nc1ncnc2occ(-c3ccc(NC(=O)Nc4cc(C(F)(F)F)ccc4F)cc3)c12  remaining signal (cell-free assay; inhibitor; 20 µM): 6.8%
CC1=C(C#N)[C@@H](c2ccc3[nH]nc(C)c3c2)C(C#N)=C(c2ccc(Cl)cc2)N1  remaining binding (cell-free assay; competition with immobilised ligand; 1 µM): 100%
Cc1ccc(C(=O)Nc2ccc(CN3CCN(C)CC3)c(C(F)(F)F)c2)cc1C#Cc1cnc2cccnn12  remaining activity (enzyme activity; inhibitor; 23.5 nM): 96%
C[C@@H]1CN(c2cc(-c3n[nH]c4ccc(OC5(C)CC5)cc34)ncn2)C[C@H](C)O1  remaining binding (cell-free assay; competition with immobilised ligand; 0.1 µM): 100%
COc1cc2ncnc(Nc3ccc(Oc4ccccc4)c(C)c3C)c2cc1OC  inhibition (enzyme activity; inhibitor; 1 µM): 1%
CCc1ccccc1C(=O)Nc1n[nH]c2c(C)c(F)c(C3C(C#N)=C(C)N(C)C(C)=C3C#N)cc12  remaining binding (cell-free assay; competition with immobilised ligand; 1 µM): 97%
Cc1sc(C(=O)NC2COC2)cc1-n1cc(NC(=O)Nc2c(F)cccc2Cl)cn1  remaining activity (enzyme activity; inhibitor; 10 µM): 104%
C[C@H](NC(=O)c1cnc2n1[C@](C)(Cc1ccc(C#N)cc1)C(=O)N2c1cc(Cl)c(F)c(Cl)c1)C(=O)NC1(c2ccccn2)CC1  remaining binding (cell-free assay; competition with immobilised ligand; 1 µM): 90%
COc1cc(Nc2c(C#N)cnc3cc(OCCCN4CCN(C)CC4)c(OC)cc23)c(Cl)cc1Cl  remaining signal (cell-free assay; 0.5 µM): 98.3%
